Data from the M2OR odorant receptor database.

biological target: T1, OR5M3 (Homo sapiens) (UniProt Q8NGP4); conditions: stereoisomer not certain
T1 sequence (whole entry): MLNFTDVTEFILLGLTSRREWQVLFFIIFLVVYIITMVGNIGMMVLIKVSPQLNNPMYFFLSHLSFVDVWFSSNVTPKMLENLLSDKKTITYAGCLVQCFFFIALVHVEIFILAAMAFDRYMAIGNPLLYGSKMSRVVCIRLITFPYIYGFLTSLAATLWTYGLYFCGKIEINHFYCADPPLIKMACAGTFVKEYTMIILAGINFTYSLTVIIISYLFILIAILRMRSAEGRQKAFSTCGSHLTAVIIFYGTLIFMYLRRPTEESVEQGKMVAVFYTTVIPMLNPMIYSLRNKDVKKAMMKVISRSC
Outline: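 Transient luciferase assays in mammalian cell lines were common, though methods varied by source. The values come from published papers and their supplementary material, with extra details from the original authors when needed. Responsive refers to a measured signal the original authors judged statistically different from baseline, and non-responsive (inactive) to the remainder.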
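Also: active if original authors judged signal statistically different from baseline.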

Odorant receptor agonist call, inactive:
O=c1ccc2ccccc2o1, CC(C)CC=O, CCCCCCCCCC(=O)OCC, CSSc1ccoc1C, CCC(S)C(C)=O (configuration not stated), COc1cccc(OC)c1O, CCCCCC=CCCC=O, CCOC(C)=O, CCC(=O)O, CSCCC=O, CC1=CCC(C(C)C)C=C1 (configuration not stated), CCC(C)CO (configuration not stated), CC=Cc1ccc(OC)cc1, CSCCCO, C=CC(O)CCCCC (configuration not stated), CCCCCC=O, CCCSSSCCC, CCOC(=O)C(C)C, C=CC(=C)CCC=C(C)C, CC=CC(=O)C1=C(C)CCCC1(C)C, CCCCCc1ccccn1, CSSSC, CCCCCC1CCC(=O)O1 (configuration not stated), COC(=O)C=Cc1ccccc1, C=C1CCC2(C(C)C)CC12 (configuration not stated), Cc1cccc(O)c1, CCCC(S)CCO (configuration not stated), CCCCCC=CC=O, CC1=CC(=O)C(C)O1 (configuration not stated), C=C(C)C1CC=C(C)CC1 (configuration not stated), CCCCCCCCC=CC=O, C=C(C)c1ccc(C)cc1
